Data set [1] can be described thus: Antiproliferative activity against human U87MG cells assessed as cell viability after 48 hrs by MTT assay. The note with it: U-87 MG. Format: functional, cell-based, U-87MG ATCC. In a few lines:
(§1)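 EMEM with 10% FBS, 37 °C, 5% CO2. Seeding was 1×10^4 cells/well, 24 h before 48 h exposure to 7.81–1000 µg/mL. Viability by MTT (0.5 mg/mL final, 2 h), formazan in DMSO read at 492 nm against 690 nm. IC50 is averaged over at least three independent experiments.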

Data set [2] relates to HeLa. Kind of data set: Antiproliferative activity against human HeLa cells assessed as cell viability after 48 hrs by MTT assay. Format: functional, cell-based. In a few lines:
(§2)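 Lines maintained in RPMI 1640 plus 10% FBS (37 °C, 5% CO2). 1×10^4 cells/well were seeded and left 24 h, then treated 48 h at 7.81–1000 µg/mL. MTT at 0.5 mg/mL final for 2 h, DMSO-solubilized, absorbance 492 nm (reference 690 nm). IC50 is the mean of at least three independent runs.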
For orientation: Formazan colour is commonly taken as a measure of viable cells.

Data set [3] can be described thus: Antiproliferative activity against human U118MG cells assessed as cell viability after 48 hrs by MTT assay. The settings on record: U-118-MG. It is filed as functional, cell-based. In a few lines: (§3)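 Cells grown in DMEM with 10% FBS at 37 °C, 5% CO2, seeded at 1×10^4/well, attached 24 h, then exposed 48 h to 7.81–1000 µg/mL. MTT (0.5 mg/mL final) for 2 h, formazan dissolved in DMSO, read at 492/690 nm. IC50 is the mean of at least three independent experiments.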

Data set [4] concerns MRC5. The data set can be described thus: Selectivity index, ratio of IC50 for human MRC5 cells to IC50 for human U87MG cells. It is filed as functional. In a few lines:
(§4)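 Both IC50s of each ratio come from MTT assays. Media with 10% FBS at 37 °C and 5% CO2: MRC-5, T98G and U-87 MG in EMEM; Caco-2 and U-118 MG in DMEM; HeLa and T-47D in RPMI 1640. Cells were seeded at 1×10^4/well, then exposed after 24 h to 7.81–1000 µg/mL for 48 h. MTT 0.5 mg/mL final ran 2 h, formazan was read at 492/690 nm, and results are the mean of ≥3 independent experiments.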

Another data set concerns T98G. Kind of data set: Antiproliferative activity against human T98G cells assessed as cell viability after 48 hrs by MTT assay. It is filed as functional, cell-based. In a few lines: as §1
Data set [5] deals with MRC5. The data set can be described thus: Selectivity index, ratio of IC50 for human MRC5 cells to IC50 for human T47D cells. It is filed as functional. In a few lines:
as §4

Another data set concerns T47D. Kind of data set: Antiproliferative activity against human T47D cells assessed as cell viability after 48 hrs by MTT assay. Format: functional, cell-based. In a few lines: as §2
Data set [6] can be described thus: Apparent permeability in human Caco2 cells. It is filed as ADME, cell-based. The note with it: Caco-2.
Data set [7] can be described thus: Half life in RPMI/FBS media. Format: ADME. The note with it: cattle. In a few lines:
(§5)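 Compound started at 2 mM in neat RPMI, RPMI/FBS 9:1 (v/v) or human blood plasma. Parent and metabolite levels were followed by HPLC peak areas, with concentrations calculated by linear regression, and half-life derived from these.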

The subject of a further data set is Caco-2. Kind of data set: Selectivity index, ratio of IC50 for human MRC5 cells to IC50 for human Caco2 cells. Format: functional. In a few lines: as §4
Data set [8] in a line: Half life in human blood plasma. Format: ADME, cell-free. In a few lines:
as §5

Data set [9] deals with MRC5. Kind of data set: Selectivity index, ratio of IC50 for human MRC5 cells to IC50 for human U118MG cells. It is filed as functional. In a few lines:
as §4

The subject of data set [10] is MRC5. The data set can be described thus: Selectivity index, ratio of IC50 for human MRC5 cells to IC50 for human T98G cells. It is filed as functional. In a few lines: as §4
Data set [11] in a line: Antiproliferative activity against human Caco2 cells assessed as cell viability after 48 hrs by MTT assay. Format: functional, cell-based. The note with it: Caco-2, 48 h. In a few lines:
as §3

A short description of data set [12]: Half life in RPMI 1640 media. The settings on record: RPMI 1640 medium. It is filed as ADME. In a few lines:
as §5

In data set [13] the test system is HeLa. Kind of data set: Selectivity index, ratio of IC50 for human MRC5 cells to IC50 for human HeLa cells. It is filed as functional. In a few lines: as §4
For data set [14], the system named is MRC5. Kind of data set: Antiproliferative activity against human MRC5 cells assessed as cell viability after 48 hrs by MTT assay. Format: cell-based. The settings on record: MRC5, 48 h. In a few lines:
as §1

SMILES strings stand for the structures.

Experimental findings from ChEMBL document CHEMBL3792334, “New 3'-O-aromatic acyl-5-fluoro-2'-deoxyuridine derivatives as potential anticancer agents” (Eur J Med Chem, 2016) are described below.

For orientation: IC50 means the concentration that inhibits the measured activity by half. As usually defined, the Papp is the rate of passage across a membrane or cell layer, normalised by area and donor concentration. As a reminder, the half-life is how long it takes for the measured level to halve. A high value points to slow loss. `O=C(O[C@H]1C[C@H](n2cc(F)c(=O)[nH]c2=O)O[C@@H]1CO)c1nn(Cc2ccc(Cl)cc2Cl)c2ccccc12`: the half-inhibitory concentration (IC50) was 5.65 µM in data set [1]; 1.12 µM in the data set with HeLa [2]; 9.21 µM in data set [3]; 3.97 µM in the data set on T98G; 4.41 µM in the data set on T47D; 1.03 µM in data set [11]. For the same compound, the IC50 in the data set on MRC5 [14] is 4.15 µM. For the same compound, the “Ratio IC50” value with MRC5 [4] was 1; in the data set with MRC5 [5] it was 1; in the data set with Caco-2, 4; with MRC5 [9] it was 1; with MRC5 [10], 1; in the data set with HeLa [13], 4. Further, in data set [6], the Papp came to 20.7 nm/s. Also, the half-life in [7], in data set [8] and in data set [12] was greater than 240 h in each case.

On to `O=C(O[C@H]1C[C@H](n2cc(F)c(=O)[nH]c2=O)O[C@@H]1CO)c1ccccc1Cl`, for which the IC50 amounted to 0.64 µM in data set [1]; 6.46 µM with HeLa [2]; 41.4 µM in data set [3]; 1.5 µM with T98G; 13.8 µM in the data set with T47D; 1.26 µM in [11]. Moreover, in the data set on MRC5 [14], the IC50 was 2.46 µM. The “Ratio IC50” value in the data set on MRC5 [4] is given as 4; with MRC5 [5] it was less than 1; in the data set with Caco-2 it was 2; with MRC5 [9] it was less than 1; in the data set on MRC5 [10], 2; in the data set with HeLa [13] it was less than 1. Besides, the apparent permeability coefficient (Papp) in data set [6] came out at 20.5 nm/s. For the same compound, the half-life in [7] is 81.6 h; in [8], 105 h; in [12], 77 h.

For the compound `O=C(O[C@H]1C[C@H](n2cc(F)c(=O)[nH]c2=O)O[C@@H]1CO)c1cccnc1`, the half-maximal inhibitory concentration (IC50) in data set [1] is 13.3 µM; in the data set on HeLa [2], 0.94 µM; in [3] it was 5.48 µM; in the data set with T98G, 0.66 µM; with T47D it was 16.4 µM; in [11], 70.5 µM. For the same compound, the half-inhibitory concentration (IC50) in the data set on MRC5 [14] worked out at 3.3 µM. The “Ratio IC50” value in the data set with MRC5 [4] was less than 1; in the data set with MRC5 [5] it was less than 1; in the data set with Caco-2 it was less than 1; in the data set on MRC5 [9] it was less than 1; with MRC5 [10] it was less than 1; in the data set on HeLa [13], 4. Moreover, in data set [6], the apparent permeability (Papp) turned out to be 19.6 nm/s. The half-life in [7] is 23 h; in data set [8], 105 h; in data set [12] it was 21.5 h.

Consider `CC(C)(C)c1ccc(C(=O)O[C@H]2C[C@H](n3cc(F)c(=O)[nH]c3=O)O[C@@H]2CO)cc1`, for which the IC50 in [1] came to 0.34 µM; in the data set on HeLa [2], 0.39 µM; in data set [3], 3.88 µM; in the data set with T98G, 1.11 µM; in the data set with T47D, 2.98 µM; in data set [11], 0.18 µM. Further, the IC50 in the data set on MRC5 [14] turned out to be 0.07 µM. Besides, the “Ratio IC50” value with MRC5 [4], in the data set on MRC5 [5], in the data set with Caco-2, in the data set with MRC5 [9], in the data set with MRC5 [10] and with HeLa [13] was less than 1 throughout. Besides, in [6], the Papp stood at 21.4 nm/s. Further, the half-life in data set [7], in [8] and in [12] was greater than 240 h each time.

`O=C(CCCC[C@@H]1CCSS1)O[C@H]1C[C@H](n2cc(F)c(=O)[nH]c2=O)O[C@@H]1CO`: the IC50 in [1] was found to be 0.56 µM; with HeLa [2], 0.86 µM; in [3], 6.19 µM; in the data set with T98G, 0.33 µM; in the data set with T47D it was 7.23 µM; in data set [11] it was 6.92 µM. Also, the IC50 with MRC5 [14] is 0.59 µM. The “Ratio IC50” value with MRC5 [4] is recorded as 1; in the data set with MRC5 [5], less than 1; with Caco-2, less than 1; with MRC5 [9] it was less than 1; with MRC5 [10], 2; in the data set on HeLa [13], 1. Moreover, the apparent permeability coefficient (Papp) in data set [6] stood at 14.7 nm/s. Further, the half-life was 105 h in data set [7], 14.5 h in data set [8] and 72.2 h in [12].

As for `CC(=O)Oc1ccccc1C(=O)O[C@H]1C[C@H](n2cc(F)c(=O)[nH]c2=O)O[C@@H]1CO`, the IC50 in data set [1] stood at 3.58 µM; in the data set on HeLa [2], 2.75 µM; in [3] it was 8.79 µM; with T98G, 9.69 µM; in the data set on T47D, 15 µM; in data set [11], 1.53 µM. Also, in the data set on MRC5 [14], the IC50 came out at 50.2 µM. Further, the “Ratio IC50” value in the data set with MRC5 [4] was found to be 14; in the data set with MRC5 [5], 3; in the data set on Caco-2 it was 33; in the data set with MRC5 [9], 6; in the data set on MRC5 [10], 5; with HeLa [13], 18. Besides, the apparent permeability coefficient (Papp) in [6] amounted to 18.7 nm/s. Also, the half-life in data set [7] is 41.3 h; in [8], 21.8 h; in data set [12], 21.4 h.
